Source: PubChem BioAssay (several laboratories)
Many of the other results were omitted from the sample, so hits are more common in it than they were.
CHOP inh: inhibitors of CHOP promoter induction, primary screen, cell-based, unfolded protein response, luciferase reporter; CHO-K1 CHOP-promoter luciferase, tunicamycin-induced, 15-18 h; inhibition, % at 10 µM; 220,000 compounds, 3.8% hits; AID 2732, 2010;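 active means compounds that reduced the stress-induced luciferase reporter signal by more than about 70% of percent inhibition, limit read from the data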;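 further: 0% = tunicamycin plus vehicle and 100% = wells without tunicamycin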
XBP1 UPR activ: activators of adaptive XBP1 UPR arm, primary screen, cell-based, CHO-XBP1 luciferase reporter, luminescence, uHTS. 330,000 compounds, 0.33% hits. AID 463104, 2010. IRE1-XBP1 UPR activation; percent of tunicamycin response, DMSO as zero. activation, % at 20 µM;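 active means versus positive control, 20 µM dose yields 30% or more activation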;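 further: 100% = tunicamycin at 10 µg/mL and 0% = DMSO only wells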
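Test system: CHO-XBP1 luciferase reporter cells | Buffer or medium: Serum-containing F12 medium, 10% FBS | Schedule: 6 h compound exposure at 37 °C, 5% CO2 | Detection: Steady-Glo luciferase glow luminescence, 10 min after reagent addition | Read-out basis: Activation, % of tunicamycin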
Jurkat NFkB inh: inhibitors of induced NF-kB luciferase reporter, primary screen, TCR NF-kB activation inhibitor project, cell-based, luminescence, uHTS; Jurkat, PMA/ionomycin-induced NF-kB luciferase reporter; inhibition, % at 4 µM; 330,000 compounds, 0.53% hits; in the data active means inhibition above about 50%
CHOP UPR activ: activators of apoptotic CHOP UPR arm, primary screen, cell-based, CHO-CHOP luciferase reporter, luminescence, uHTS | UPR activation; percent of tunicamycin response over DMSO baseline | activation, % at 10 µM | 330,000 compounds, 0.34% hits | AID 449763, 2010;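 active means at 10 µM dose, activation of 40% or more, normalized to positive control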;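 further: 100% = tunicamycin at 10 µg/mL and 0% = DMSO alone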
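System: CHO CHOP reporter cells. Amount: 500 cells per well. Buffer or medium: F12 medium, 10% FBS. Compound dosing: one dose, 10 µM in 0.5% DMSO. Incubation: 6 h compound exposure at 37 °C after overnight seeding. Technique: Steady-Glo luciferase luminescence. Benchmarks: tunicamycin and DMSO controls.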
697 NFkB inh: inhibitors of PMA/ionomycin-induced NF-kB reporter, 697 cells, primary screen, B-cell NF-kB inhibitor project, cell-based, luminescence, uHTS; inhibition, % at 4 µM; 697 B-cell NF-kB luciferase reporter, 16 h; 330,000 compounds, 0.33% hits; in the data active means inhibition above about 35%
Active calls of the source: *; / = no result shown.

SMILES	CHOP inh	XBP1 UPR activ	Jurkat NFkB inh	CHOP UPR activ	697 NFkB inh
Cc1ccc(N(C)S(=O)(=O)c2cc(-c3cnc(C4CC4)o3)ccc2C)cc1	/	-3.1	15.2	0.7	-9.6
Cc1csc(NC(=O)C2CCCN(S(=O)(=O)c3ccc(Br)s3)C2)n1 (centres undefined)	70.1*	-0.6	0.5	-5.7	-36.5
O=S(=O)(c1ccccc1)N1CCC2(CC1)OCCO2	5.0	-1.8	-15.5	-1.3	12.2
COc1cccc(NC(=O)CSc2ccc(-c3sc(C)nc3C)nn2)c1	/	0.0	4.2	-0.9	-2.0
Fc1ccc(N/N=C/C=C/c2ccccc2)c(F)c1	77.0*	5.7	-39.5	3.7	-43.5
NC(=S)n1[nH]c(-c2ccc([N+](=O)[O-])cc2)c(N=Nc2ccccc2[N+](=O)[O-])c1=O	85.1*	/	/	/	/
CCN(C(=O)CSc1n[nH]c(N)n1)c1cccc2ccccc12	/	4.1	-19.0	1.4	-5.5
Cc1ccc(N2CCN(C(=O)c3ccccc3)CC2)c(C)c1	40.7	3.6	2.6	-1.4	-6.9
Cc1ccc2oc(=O)n(Cc3ccccc3OC(C)C)c2c1	84.2*	-2.5	-1.0	-1.5	6.7
C=CCn1c(-c2ccc(OC)cc2)csc1=Nc1c(C)n(C)n(-c2ccccc2)c1=O	40.4	-2.5	0.7	1.8	21.5
C=C(C)c1cccc(C(C)(C)NC(=O)N2CCN(C/C=C/c3ccccc3)CC2)c1	38.2	-3.2	2.9	-0.2	18.9
CCc1ccccc1NC(=O)CSc1nc2n[nH]c(C)c2c(=N)n1-c1cccc(OC)c1	45.9	6.8	4.1	2.8	19.8
Cc1ccc(C(=O)Nc2cccc(NC(=O)c3ccc(C)c([N+](=O)[O-])c3)n2)cc1[N+](=O)[O-]	/	4.2	1.1	5.9	-5.5
COc1ccc(-c2[nH]ncc2-c2ccc(Cl)cc2)c(O)c1	85.7*	-1.1	2.5	-1.0	-22.3
CCc1ccc(NC(=O)c2ccc(F)c(S(=O)(=O)N(CC)c3ccccc3)c2)cc1	77.3*	-1.5	-5.4	4.4	-36.7
COc1ccccc1-c1nnc(SCC(=O)Nc2c(Cl)cccc2Cl)o1	-20.9	2.0	5.7	0.8	18.9
NS(=O)(=O)c1ccc(N/N=C/c2ccccc2C(=O)O)c([N+](=O)[O-])c1	0.1	0.6	-2.4	-0.1	5.1
O=C1c2ccccc2-c2n[nH]c(=O)c3ccc(N4CCCCC4)c1c23	78.7*	7.9	-13.5	-0.5	-2.6
O=C(c1cccs1)N1N=C(c2ccccc2)CC1c1ccccc1 (centres undefined)	77.9*	3.2	1.0	-0.6	-22.4
COc1ccc(/C=N/NS(=O)(=O)c2ccccc2)cc1OC(=O)c1ccc(C)cc1	73.8*	-1.6	10.0	-0.6	-11.1
Cc1cc(C)c[n+](C(C)C(=O)c2ccc(-c3ccccc3)cc2)c1 (centres undefined)	4.8	-2.6	33.8	1.9	26.8
COc1ccc(NC(=O)Cn2c(-c3ccccc3)cn(-c3ccc(C)cc3)c2=O)cc1	72.1*	0.2	10.4	1.5	-13.2
O=C(CSc1nnc(COc2ccccc2Cl)o1)NC(=O)NC1CCCC1	79.4*	-0.3	-14.6	1.6	-6.4
CC1(C)CC(c2nc(-c3ccc([N+](=O)[O-])cc3)cs2)CCO1 (centres undefined)	-5.5	-0.6	2.8	3.1	-7.4
CCOC(=O)C1=C(C)NC(C)=C(C(=O)OCC)C1c1ccccc1/C=C/C(=O)OC(C)(C)C	/	39.0*	24.3	6.8	-1.2
CSc1ccccc1C(=O)C1CCCN(S(=O)(=O)c2c(C)noc2C)C1 (centres undefined)	11.1	1.2	12.4	-1.8	-4.0
CCCC(=O)N(Cc1cc(=O)[nH]c2ccccc12)c1ccccc1C	/	-1.3	-11.4	-2.1	-0.9
CC(C)(C)c1cc(CCC(=O)NNC(=S)NC(=O)c2ccccc2)cc(C(C)(C)C)c1O	108.8*	23.4	-1.3	20.4	-28.3
Clc1ccc(-n2ncc3c(NCc4ccco4)ncnc32)cc1	57.8	5.6	-8.4	-0.2	-152.3
Cc1cc(C)nc(-n2nc(C)c(Br)c2Nc2ccc(Br)cc2)n1	77.0*	0.1	-4.9	0.3	4.9
